From PubChem BioAssay
A number with no mark means an inactive call. Results filed as inconclusive are left out. The source made the active and inactive calls.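 Rule for the calls, unless noted: active = cell viability at or below a set limit in both duplicate runs, the limit being the all-compound median minus 4 SD (cut at about 23% in these data, passing the limit was not always enough); inconclusive = no clear call, values can overlap the other calls; inactive = the rest.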

Assays:
[1] = S. cerevisiae growth inhibition in permissive medium (OD615), pilot counter-assay for S. cerevisiae lifespan shortening project, permissive growth control (AID 705;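 active = growth inhibition above 25% in both replicates, a cutoff set 3 SD above the mean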); conditions: OD615, 24 h, at 10 µM, active compounds read high
Procedure, shortened: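 assay system = Saccharomyces cerevisiae strain carrying genetically modified DeaD replicative-lifespan system | technique = absorbance (optical density) at 615 nm | buffer or medium = permissive raffinose/galactose medium | timing = cells pre-grown 4 h, then 24 h compound exposure, 30 °C humidified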

[2] = S. cerevisiae growth inhibition in restrictive medium, OD615, pilot screen, restrictive growth control, yeast lifespan reduction project (AID 706;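 active = growth inhibition above a set limit, 3 SD over mean compound inhibition, in both replicates, cut at about 43% in these data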;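 note: modified DeaD lifespan yeast strain shifted to restrictive glucose medium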); conditions: OD615, 48 h, at 10 µM, active compounds read high
Procedure, shortened: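 System: modified S. cerevisiae. Buffer or medium: CSMM-D glucose medium. Incubation: 4 h pre-growth plus 48 h compound exposure, 30 °C. Detection: absorbance (optical density) measured at 615 nm.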

[3] = doxorubicin toxicity protection in MRP-1 cells – H69AR cells, CellTiter-Glo, duplicate, MRP-1 activator project, pilot screen (AID 807;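 active = viability increase at or above a cutoff of the median across tested compounds plus 3 SD, cut at about 8.5% in these data, passing the limit was not always enough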;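 note: compound pretreatment 18-22 h then 72 h combined with doxorubicin; 0% = doxorubicin alone and 100% = vehicle without doxorubicin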); conditions: H69AR viability with doxorubicin, CellTiter-Glo luminescence; at 10 µM; active compounds read high
[4] = viability of HCT116 without oncogenic beta-catenin – human colon tumor cells, pilot screen (AID 823); conditions: HCT116 beta-catenin knockout viability, CellTiter-Glo, 60 h; at 10 µM; active compounds read low;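 note: 0% = wells killed by 20 µM Hyamine and 100% = untreated DMSO cell wells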
[5] = viability of PTEN-null HCT116 cells – cell-based, HCT116 clonal line, CellTiter-Glo, pilot screen (AID 824;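 active = viability at or below 27.92% in each of two runs, the all-compound median minus 4 SD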;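 note: 0% = 20 µM Hyamine control and 100% = vehicle cell control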); conditions: HCT116 PTEN-deleted viability, 60 h, at 10 µM, active compounds read low
[6] = RAM pathway blockade in budding yeast – dse1pr::URA3 reporter, 5-FOA selection, pilot screen (AID 869;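 active = inhibition over a set limit, the all-compound mean plus 3 SD, in both replicate runs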;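 note: 0% = DMSO wells with no growth and 100% = 10 µM 1-NA-PP1 with full growth; RAM network block rescues cells from 5-FOA so hits raise OD615 growth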); conditions: S. cerevisiae dse1pr::URA3 5-FOA growth, OD615, 2 d; at 10 µM; active compounds read high; strain carries analog-sensitive mutant Cbk1 kinase
[7] = RAM signaling pathway blockade in yeast – S. cerevisiae, Pdr1DBD-CYC8 efflux-inhibited sensitized strain, primary screen (AID 1298;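 active = RAM network inhibition above 8.4% in each of two replicates, 3 SD over the compound average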;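 note: 0% = DMSO untreated cells without growth and 100% = 10 µM 1-NA-PP1 full growth; higher means more yeast growth rescued from 5-FOA killing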); conditions: S. cerevisiae cbk1-as DSE1-URA3 strain, 5-FOA growth OD615, 2 d; at 50 µM; active compounds read high

Structure (SMILES)	growth inhibition [1]	growth inhibition [2]	viability increase [3]	viability [4]	viability [5]	inhibition [6]	RAM network inhibition [7]
CC(c1ccccc1)C(CC(=O)O)C(=O)NC1CCCCC1 (centres undefined)	-12.4%	-1.39%	-0.07%	98.2%	103%	1.54%	1.1%
CCOC(=O)N1CCC(NC(=O)CN2C(=O)CSc3nc(C)cc(C)c32)CC1	-8.91%	6.29%	-0.46%	109%	97.7%	-0.65%	0.43%
O=S(=O)(CCc1ccccc1)N1CCOCC1	1.85%	-1.08%	-1.35%	106%	103%	0.8%	2.83%
CCOC(=O)c1c(N)sc(C(N)=O)c1C	-17.3%	-8.77%	-1.19%	95.3%	97.3%	1.25%	0.78%
Cc1c(C(=O)NCCN2CCOCC2)oc2ccc(S(=O)(=O)N3CCCCCC3)cc12	-3.55%	-1.55%	-2.1%	86.1%	90.6%	1.15%	-1.39%
CCc1ncc(C(=O)c2ccc(OC)cc2)n1C	1.37%	-0.315%	3.42%	105%	104%	0.225%	5.28%
O=C(CCS(=O)(=O)c1cccc2nonc12)N1CCCc2ccccc21	-10.4%	-22.1%	-4.61%	92.8%	92.9%	2.08%	8.49%
COc1ccc(C(=O)Nc2c(F)c(F)c(F)c(F)c2F)c(OC)c1	-11%	3.84%	-1.15%	100%	102%	2.96%	2.45%
Cc1cccc(-c2nc(CS(=O)CC(=O)N3CCc4ccccc4C3)c(C)o2)c1 (centres undefined)	0.13%	20.1%	-4.54%	84.8%	88.8%	0.385%	3.23%
CCOC(=O)N1CCC(Nc2c(OCC)c(=O)c2=O)CC1	-10.2%	10.1%	-0.57%	102%	96.4%	1.31%	5.22%
O=C1c2ccccc2C(=O)N1Cc1nc2ccccc2c(=O)n1CCCn1ccnc1	-3.57%	0.74%	-1.98%	96.3%	101%	0.915%	4.3%
CCc1ccccc1NC(=O)c1cc(C2CC2)on1	-12.1%	6.47%	-0.65%	93.2%	91.8%	0.045%	3.34%
Cc1cc2cc(CCNC(=O)c3c(-c4ccccc4Cl)noc3C)c(=O)[nH]c2cc1C	-14.1%	-2.13%	-3.71%	94.9%	94.7%	1.85%	3.43%
COC(=O)C1=C(C)N(c2cc(Cl)cc(Cl)c2)C(=O)C1	-2.8%	-18.3%	-6.24%	28.2%	45.7%	0.14%	2.04%
COc1cc(NC(=O)COc2ccc(F)cc2)nc(OC)n1	-2.6%	11.7%	-3.92%	101%	101%	1.72%	1.08%
O=C(Nc1nccs1)C1CCN(S(=O)(=O)c2cccnc2)CC1	-4.93%	3.12%	-0.26%	102%	101%	0.905%	-0.78%
O=C(OCCCCN1C(=O)c2ccccc2C1=O)c1ccc(S(=O)(=O)N2CCCC2)cc1	-11.7%	-0.405%	0.28%	101%	100%	1.85%	4.52%
Brc1cnc(N2CCCC2)nc1N1CCCCC1	-5.12%	2.11%	-2.63%	86.2%	84.4%	2.09%	0%
COCCNC(=O)CS(=O)Cc1nc(-c2ccccc2C)oc1C (centres undefined)	-8.16%	5.6%	-0.56%	100%	98%	0.23%	2.05%

Structure (SMILES)	growth inhibition [1]	growth inhibition [2]	viability increase [3]	viability [4]	viability [5]	inhibition [6]	RAM network inhibition [7]
Cc1c(C(=O)NCc2ccccn2)sc2nc(-c3ccccc3)cn12	6.98%	13.1%	0.68%	112%	101%	0.91%	0.57%
CCOC(=O)Cn1c(C)nc2ccccc21	-14%	-14%	-1.63%	102%	105%	1.29%	1.95%
O=C(CCC(=O)OCCCC(F)(F)C(F)(F)F)Nc1ccccc1	-3.25%	3.78%	1.41%	100%	104%	0.785%	3.34%
CCCOc1ccc(N2CC(C(=O)Nc3ccccc3OC)CC2=O)cc1 (centres undefined)	-15.6%	-6.16%	0.54%	105%	93.7%	0.11%	2.24%
C=CCNC(=O)C1CCN(S(=O)(=O)c2ccc(Br)cc2)CC1	-8.89%	-18%	-2.46%	48.1%	48.1%	0.52%	1.76%
COc1ccc(-c2nnc(NC(=O)C(C)C)o2)cc1	2.56%	6.86%	-1.77%	103%	102%	1.23%	4.26%
CCN1C(=O)CC(N2CCN(c3ccc(Cl)cc3)CC2)C1=O (centres undefined)	-18.6%	-7.02%	1.46%	98%	94.6%	1.04%	4.19%
CN(C)c1nc(Oc2ccc(C(=O)OCC(=O)Nc3ccccc3)cc2)nc(N(C)C)n1	5.09%	5.01%	-3.31%	95.6%	94.3%	2.15%	1.24%
COc1ccc(C2C(C#N)=C(N)N3C(=C2C#N)Sc2ccccc23)cc1 (centres undefined)	-1.28%	-4.12%	-0.06%	98.9%	102%	1.09%	8.82%
COc1ccc(-c2nnc3ccc(SCC(=O)N4CCCCC4)nn23)cc1OC	3.98%	18.9%	-4.61%	98.3%	98.9%	0.24%	2.36%
COc1ccccc1OCC(=O)NC1CCCCCC1	-5.33%	-8.23%	-0.27%	96.3%	88.8%	-0.49%	0.78%
Cc1cccc(C2Nc3ccccc3C(=O)N2c2ccccc2)n1 (centres undefined)	-13.9%	-8.88%	-2.08%	94.1%	101%	2.28%	2.46%
COc1cc(N)ccc1Cc1ccc(N)cc1OC	-5.34%	-2.19%	-4.54%	85.9%	90.8%	-0.06%	6.85%
COc1ccccc1-c1nc(-c2ccccn2)no1	-10.5%	-2.21%	-5.99%	45.5%	39.7%	0.975%	0.42%
COCCNc1cc(C)nc2c(-c3ccccc3OC)c(C)nn12	-1.17%	4.02%	-2.38%	97.2%	94.2%	1.74%	0.56%
COc1ccccc1C(=O)NCc1ccc2c(c1)OCO2	-21.2%	-10.3%	0.91%	107%	107%	0.52%	2.54%
CCN(CC)S(=O)(=O)c1cccc(-c2nnc(SCc3nnc(-c4cccs4)o3)n2N)c1	5.53%	46.4% (active)	0.28%	86.5%	92.5%	1.85%	3.12%
Cn1c(C(=O)N2CCN(c3ccccn3)CC2)cc2c(=O)n(C)c3ccccc3c21	2.93%	16.5%	-2.39%	102%	97.4%	0.875%	-0.81%
